Laboratory results published in ChEMBL document CHEMBL3271979, “Inhibition of solid tumors by nitrosoureas. 1. Lewis lung carcinoma” (1977).
The source made the active and inactive calls. The rule behind the calls is not given here.

Key:
Mus musculus [1] = assay: Antitumor activity against mouse advanced Lewis lung carcinoma allografted in BDF1 mouse assessed as disease cure at 52 mg/kg, ip administered as single dose on 7th day post-tumor implantation measured for 80 days post-drug treatment; type: functional, organism-based; set-up: dose 52 mg/kg
Method in brief: (§1)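 BDF1 mice (C57Blk/6 × DBA/2) implanted sc by trocar with Lewis lung tumor fragments of about 40 mg, taken only from bacteriologically sterile donor tumors. Mice bearing tumors of about 400 mg (day 6-7) were selected. Each received a single ip dose on day 7, at or below the LD10 in normal mice. Groups were of 10 mice. Tumor weight was taken from calipers as w = ab²/2, measured at least twice weekly. Matched non-tumor mice served as toxicity controls.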

[2] = Antitumor activity against mouse advanced Lewis lung carcinoma allografted in BDF1 mouse assessed as increase in host life span at 52 mg/kg, ip administered as single dose on 7th day post-tumor implantation; type: functional; details: route intraperitoneal
Method in brief: (§2)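 BDF1 mice (C57Blk/6 × DBA/2) implanted sc by trocar with about 40 mg Lewis lung tumor fragments from bacteriologically sterile donors. Advanced-disease groups held tumors of about 400 mg by day 6-7, sized by caliper (w = ab²/2). Single ip injection on day 7, in water or saline vehicle, at or below the LD10 in normal mice. Tumors measured at least twice weekly.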

Mus musculus [3] = assay: Antitumor activity against mouse advanced Lewis lung carcinoma allografted in ip dosed BDF1 mouse assessed as complete regression of established tumor administered as single dose on day 6 or 7 post-tumor implantation; type: functional, organism-based; method in brief: as §1
Mus musculus [4] = assay: Antitumor activity against mouse advanced Lewis lung carcinoma allografted in ip dosed BDF1 mouse assessed as disease cure administered as single dose on day 6 or 7 post-tumor implantation; type: functional, organism-based; method in brief: as §1
[5] = Antitumor activity against mouse advanced Lewis lung carcinoma allografted in BDF1 mouse assessed as increase in host life span at 29 mg/kg, ip administered as single dose on 7th day post-tumor implantation; type: functional; details: route intraperitoneal; method in brief: as §2
[6] = Antitumor activity against mouse advanced Lewis lung carcinoma allografted in BDF1 mouse assessed as increase in host life span at 30 mg/kg, ip administered as single dose on 7th day post-tumor implantation; type: functional; details: route intraperitoneal; method in brief: as §2
[7] = Antitumor activity against mouse advanced Lewis lung carcinoma allografted in BDF1 mouse assessed as increase in host life span at 67 mg/kg, ip administered as single dose on 7th day post-tumor implantation; type: functional; details: route intraperitoneal; method in brief: as §2
Mus musculus [8] = assay: Antitumor activity against mouse advanced Lewis lung carcinoma allografted in BDF1 mouse assessed as disease cure at 67 mg/kg, ip administered as single dose on 7th day post-tumor implantation measured for 80 days post-drug treatment; type: functional, organism-based; set-up: dose 67 mg/kg; method in brief: as §1
Mus musculus [9] = assay: Antitumor activity against mouse advanced Lewis lung carcinoma allografted in BDF1 mouse assessed as complete regression of established tumor at 41 mg/kg, ip administered as single dose on 7th day post-tumor implantation; type: functional, organism-based; set-up: dose 41 mg/kg; method in brief: as §1
[10] = Antitumor activity against mouse advanced Lewis lung carcinoma allografted in ip dosed BDF1 mouse assessed as increase in host lifespan administered as single dose on day 6 or 7 post-tumor implantation; type: functional
Method in brief: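 Advanced Lewis lung model: about 40 mg fragments implanted sc by trocar into BDF1 mice, and mice with tumors of about 400 mg (day 6-7) selected. Tumor weight from calipers, w = ab²/2. Agent given as one ip dose in distilled water or physiological saline. Nontumor-bearing mice received matching doses as toxicity controls.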

Mus musculus [11] = assay: Antitumor activity against mouse advanced Lewis lung carcinoma allografted in BDF1 mouse assessed as disease cure at 41 mg/kg, ip administered as single dose on 7th day post-tumor implantation measured for 80 days post-drug treatment; type: functional, organism-based; set-up: dose 41 mg/kg; method in brief: as §1
Mus musculus [12] = assay: Antitumor activity against mouse advanced Lewis lung carcinoma allografted in BDF1 mouse assessed as complete regression of established tumor at 27 mg/kg, ip administered as single dose on 7th day post-tumor implantation; type: functional, organism-based; set-up: dose 27 mg/kg; method in brief: as §1
[13] = Antitumor activity against mouse advanced Lewis lung carcinoma allografted in BDF1 mouse assessed as increase in host life span at 27 mg/kg, ip administered as single dose on 7th day post-tumor implantation; type: functional; details: route intraperitoneal; method in brief: as §2
Mus musculus [14] = assay: Antitumor activity against mouse advanced Lewis lung carcinoma allografted in BDF1 mouse assessed as disease cure at 27 mg/kg, ip administered as single dose on 7th day post-tumor implantation measured for 80 days post-drug treatment; type: functional, organism-based; set-up: dose 27 mg/kg; method in brief: as §1
[15] = Antitumor activity against mouse advanced Lewis lung carcinoma allografted in BDF1 mouse assessed as increase in host life span at 41 mg/kg, ip administered as single dose on 7th day post-tumor implantation; type: functional; details: route intraperitoneal; method in brief: as §2
[16] = Antitumor activity against mouse advanced Lewis lung carcinoma allografted in BDF1 mouse assessed as increase in host life span at 90 mg/kg, ip administered as single dose on 7th day post-tumor implantation; type: functional; details: route intraperitoneal; method in brief: as §2
Mus musculus [17] = assay: Antitumor activity against mouse advanced Lewis lung carcinoma allografted in BDF1 mouse assessed as disease cure at 90 mg/kg, ip administered as single dose on 7th day post-tumor implantation measured for 80 days post-drug treatment; type: functional, organism-based; set-up: dose 90 mg/kg; method in brief: as §1
[18] = Ratio of ED50 for antitumor activity against mouse L1210 cells allografted in ip dosed mouse to LD10 for mouse
Mus musculus [19] = assay: Antitumor activity against mouse early Lewis lung carcinoma allografted in ip dosed BDF1 mouse administered as single dose on 1 or 2 days post-tumor implantation measured for 80 days post-drug treatment; type: functional, organism-based
Method in brief: (§3)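 BDF1 mice implanted sc by trocar with ~40 mg Lewis lung fragments from sterile donor tumors. A single ip dose was given on day 1 or 2 after implant, in water or saline vehicle. Cures were scored in animals observed for at least 80 days after treatment. Drug-toxicity controls were matched non-tumor-bearing mice monitored for body weight and deaths.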

[20] = Antitumor activity against mouse advanced Lewis lung carcinoma allografted in BDF1 mouse assessed as increase in host life span at 144 mg/kg, ip administered as single dose on 7th day post-tumor implantation; type: functional; details: route intraperitoneal; method in brief: as §2
Mus musculus [21] = assay: Antitumor activity against mouse advanced Lewis lung carcinoma allografted in BDF1 mouse assessed as disease cure at 144 mg/kg, ip administered as single dose on 7th day post-tumor implantation measured for 80 days post-drug treatment; type: functional, organism-based; set-up: dose 144 mg/kg; method in brief: as §1
Mus musculus [22] = assay: Antitumor activity against mouse early Lewis lung carcinoma allografted in ip dosed BDF1 mouse assessed as disease cure administered as single dose on 1 or 2 days post-tumor implantation measured for 80 days post-drug treatment; type: functional; method in brief: as §3

SMILES: CC1(C)CCC(NC(=O)N(CCF)N=O)CC1
- Activity (Mus musculus [1]): inactive
- ILS at 52 mg/kg [2]: 100%
- inhibition (Mus musculus [3]): Active
- Activity (Mus musculus [4]): inactive

SMILES: CCOC(=O)[C@H]1CC[C@H](NC(=O)N(CCCl)N=O)CC1
- Activity (Mus musculus [4]): Active
- ILS at 29 mg/kg [5]: 75%
- ILS at 30 mg/kg [6]: 68%

SMILES: CC[C@H]1CC[C@H](NC(=O)N(CCCl)N=O)CC1
- ILS at 67 mg/kg [7]: 17%
- Activity (Mus musculus [8]): inactive
- inhibition (Mus musculus [3]): Active
- Activity (Mus musculus [4]): inactive

SMILES: O=NN(CCF)C(=O)NC1CSCSC1
- inhibition (Mus musculus [9]): inactive
- ILS [10]: >25%
- Activity (Mus musculus [11]): inactive
- inhibition (Mus musculus [12]): inactive
- inhibition (Mus musculus [3]): inactive
- Activity (Mus musculus [4]): inactive
- ILS at 27 mg/kg [13]: 40%
- Activity (Mus musculus [14]): inactive
- ILS at 41 mg/kg [15]: 21%

SMILES: O=NN(CCCl)C(=O)N[C@H]1CCCC[C@H]1Cl (relative stereo)
- ILS [10]: >25%
- ILS at 90 mg/kg [16]: 62%
- Activity (Mus musculus [4]): inactive
- Activity (Mus musculus [17]): inactive

SMILES: O=NN(CCCl)C(=O)NC1C2CC3CC(C2)CC1C3 (stereo unspecified)
- Ratio [18]: 0.6
- Activity (Mus musculus [19]): inactive
- inhibition (Mus musculus [3]): Active
- Activity (Mus musculus [4]): inactive
- ILS at 144 mg/kg [20]: 19%
- Activity (Mus musculus [21]): inactive
- Activity (Mus musculus [22]): inactive
